Experimental data from PubChem BioAssay.
Inconclusive results are not listed.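 How the source made its calls, unless noted: active means inhibition over a set limit, the all-compound mean plus 3 SD, in both replicate runs; inconclusive means over that limit in just one replicate run; inactive means at or under that limit in both runs.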

What was measured:
[1] = OD615 S. cerevisiae growth inhibition, permissive medium, pilot counter-assay, permissive growth control for S. cerevisiae lifespan shortening project (AID 705;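 active means growth inhibition above 25% in both replicates, a cutoff set 3 SD above the mean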); settings: OD615, 24 h, at 10 µM, hits give high values
Procedure, shortened: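 Test system: Saccharomyces cerevisiae strain carrying genetically modified DeaD replicative-lifespan system; buffer or medium: SC raffinose/galactose permissive medium; dosing: one dose 10 µM, DMSO 0.25% final; times: 24 h exposure, 30 °C; measured by: OD at 615 nm; read-out basis: growth inhibition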

[2] = Restrictive medium S. cerevisiae growth inhibition, OD615, pilot screen of yeast lifespan reduction project, restrictive growth control (AID 706;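 active means growth inhibition above a set limit, 3 SD over mean compound inhibition, in both replicates, cut at about 43% in these data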;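 further: modified DeaD lifespan yeast strain shifted to restrictive glucose medium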); settings: OD615, 48 h, at 10 µM, hits give high values
Procedure, shortened: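 material = engineered S. cerevisiae DeaD strain | buffer or medium = glucose-based CSMM-D restrictive medium | dosing = one concentration, 10 µM final, 0.25% DMSO | schedule = 4 h pre-growth plus 48 h compound exposure, 30 °C | detection = OD615 absorbance reading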

[3] = viability gain of MRP-1-high H69AR cells under doxorubicin, pilot screen, MRP-1 activator project, CellTiter-Glo, duplicate (AID 807;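 active means viability increase at or above a cutoff of the median across tested compounds plus 3 SD, cut at about 8.5% in these data, passing the limit was not always enough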;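 further: compound pretreatment 18-22 h then 72 h combined with doxorubicin; 0% = doxorubicin alone and 100% = vehicle without doxorubicin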); settings: H69AR viability with doxorubicin, CellTiter-Glo luminescence; at 10 µM; hits give high values
[4] = growth suppression of beta-catenin knockout HCT116, pilot screen, human colon tumor cells (AID 823;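 active means cell viability at or below a set limit in both duplicate runs, the limit being the all-compound median minus 4 SD, cut at about 23% in these data, passing the limit was not always enough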;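 further: 0% = wells killed by 20 µM Hyamine and 100% = untreated DMSO cell wells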); settings: CellTiter-Glo, 60 h, at 10 µM, hits give low values
[5] = growth suppression of PTEN-deleted HCT116, pilot screen, cell-based, HCT116 clonal line, CellTiter-Glo (AID 824;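 active means viability at or below 27.92% in each of two runs, the all-compound median minus 4 SD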;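 further: 0% = 20 µM Hyamine control and 100% = vehicle cell control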); settings: 60 h, at 10 µM, hits give low values
[6] = inhibitors of the yeast RAM network, pilot screen, dse1pr::URA3 reporter, 5-FOA selection (AID 869);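 further: 0% = DMSO wells with no growth and 100% = 10 µM 1-NA-PP1 with full growth; RAM network block rescues cells from 5-FOA so hits raise OD615 growth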; settings: S. cerevisiae dse1pr::URA3 5-FOA growth, OD615, 2 d; at 10 µM; hits give high values; strain carries analog-sensitive mutant Cbk1 kinase
[7] = RAM signaling pathway blockade in yeast – S. cerevisiae, Pdr1DBD-CYC8 efflux-inhibited sensitized strain, primary screen (AID 1298;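 active means RAM network inhibition above 8.4% in each of two replicates, 3 SD over the compound average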;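 further: 0% = DMSO untreated cells without growth and 100% = 10 µM 1-NA-PP1 full growth; higher means more yeast growth rescued from 5-FOA killing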); settings: S. cerevisiae cbk1-as DSE1-URA3 strain, 5-FOA growth OD615, 2 d; at 50 µM; hits give high values

Cc1nn(-c2ccccc2)c(C)c1NC(=O)Cc1cccs1
inactive: growth inhibition [1] -10.7% | growth inhibition [2] -4.28% | viability increase [3] -2.07% | viability [4] 95.2% | viability [5] 92.1% | inhibition [6] 1.18% | RAM network inhibition [7] 1.1%

O=C(COc1ccccc1Br)NCc1ccco1
inactive: growth inhibition [1] 2.92% | growth inhibition [2] 8.48% | viability increase [3] -3.54% | viability [4] 97% | viability [5] 102% | inhibition [6] 1.51% | RAM network inhibition [7] 3.3%

O=C(O)CC1C(=O)NCCN1Cc1ccc(F)c(F)c1 (configuration not stated)
inactive: growth inhibition [1] -11.2% | growth inhibition [2] 3.21% | viability increase [3] -1.31% | viability [4] 99.4% | viability [5] 88.2% | inhibition [6] 3.32% | RAM network inhibition [7] -0.21%

CC(=O)c1cc(F)c(N2CCN(CCC#N)CC2)cc1C
inactive: growth inhibition [1] -3.07% | growth inhibition [2] -19.6% | viability increase [3] -0.38% | viability [4] 105% | viability [5] 81.3% | inhibition [6] 0.35% | RAM network inhibition [7] 0.47%

O=S(=O)(c1cccc2cccnc12)N1CCN(Cc2ccc3c(c2)OCO3)CC1
inactive: growth inhibition [1] -7.45% | growth inhibition [2] -17.5% | viability increase [3] -0.35% | viability [4] 84.3% | viability [5] 92.2% | inhibition [6] 1.28% | RAM network inhibition [7] 0.52%

Cc1ccc(C)c(N2CCN(CC(=O)Nc3ccc4[nH]c(=O)[nH]c4c3)CC2)c1
inactive: growth inhibition [1] -13.7% | growth inhibition [2] -14.9% | viability increase [3] -5.54% | viability [4] 92.9% | viability [5] 89.1% | inhibition [6] 0.03% | RAM network inhibition [7] 1.87%

Brc1ccc(C2Nc3cccc4cccc(c34)N2)o1
inactive: growth inhibition [1] -13.8% | growth inhibition [2] -9.64% | viability increase [3] -0.34% | viability [4] 85.9% | viability [5] 92.5% | inhibition [6] 2.66% | RAM network inhibition [7] 1.71%

Cn1c(Cn2c(=O)sc3ccccc32)nnc1SCc1cccnc1
inactive: growth inhibition [1] -3.75% | growth inhibition [2] 2.86% | viability increase [3] -1.44% | viability [4] 96.6% | viability [5] 97.1% | inhibition [6] 1.83% | RAM network inhibition [7] 5.33%

C(#Cc1ccc(C#CCN2CCOCC2)cc1)CN1CCOCC1
inactive: growth inhibition [1] -17.1% | growth inhibition [2] -9.67% | viability increase [3] -0.83% | viability [4] 85.8% | viability [5] 87.2% | inhibition [6] 1.15% | RAM network inhibition [7] 3.18%

COC(=O)c1cc(NC2c3ccccc3C(=O)N2c2cccnc2)cc(C(=O)OC)c1 (configuration not stated)
inactive: growth inhibition [1] -10.2% | growth inhibition [2] 0.875% | viability increase [3] -4.6% | viability [4] 90.6% | viability [5] 91.4% | inhibition [6] 1.27% | RAM network inhibition [7] 6.35%

Cc1cccc(NC(=O)C2CCN(S(=O)(=O)c3cccc4cccnc34)CC2)c1
inactive: growth inhibition [1] 3.19% | growth inhibition [2] 11.8% | viability increase [3] -1.52% | viability [4] 88.2% | viability [5] 81.8% | inhibition [6] 3.88% | RAM network inhibition [7] 2.49%

Cc1cccc(-n2ncc3c(Nc4ccc(F)cc4)ncnc32)c1
inactive: growth inhibition [1] -11.3% | growth inhibition [2] -5.18% | viability increase [3] 2.21% | viability [4] 106% | viability [5] 95.4% | inhibition [6] 3.18% | RAM network inhibition [7] 1.56%

CC(=O)C1=C(O)C(=O)N(c2nnn(C)n2)C1c1cccs1 (configuration not stated)
inactive: growth inhibition [1] -9.56% | growth inhibition [2] -6.22% | viability increase [3] -1.76% | viability [4] 107% | viability [5] 95.8% | inhibition [6] 2.02% | RAM network inhibition [7] 0.72%

COc1ccc(Cl)cc1N(CC(=O)Nc1ccc2c(c1)OCO2)S(C)(=O)=O
inactive: growth inhibition [1] -15.1% | growth inhibition [2] -11.7% | viability increase [3] -3.17% | viability [4] 92.6% | viability [5] 89.4% | inhibition [6] 0.79% | RAM network inhibition [7] 2.18%

COc1ccc(C2C3=C(CC(c4ccco4)CC3=O)Nc3ccccc3N2C(C)=O)cc1 (configuration not stated)
inactive: growth inhibition [1] -19% | growth inhibition [2] -16.4% | viability increase [3] -2.47% | viability [4] 93.5% | viability [5] 102% | inhibition [6] 1.25% | RAM network inhibition [7] 0.96%

C=C(C)CSc1nc2c(cc1C#N)CCC2
inactive: growth inhibition [1] 9.43% | growth inhibition [2] 21.6% | viability increase [3] 1.11% | viability [4] 99.4% | viability [5] 99.1% | inhibition [6] 2.3% | RAM network inhibition [7] 1.58%

CCOC(=O)c1ccc(NC(=O)C2CCCN(S(=O)(=O)c3cnc[nH]3)C2)cc1 (configuration not stated)
inactive: growth inhibition [1] 2.33% | growth inhibition [2] 2.53% | viability increase [3] 0.94% | viability [4] 105% | viability [5] 96.7% | inhibition [6] 0.31% | RAM network inhibition [7] 2.17%

N#Cc1ccc(CSCC(=O)O)cc1
inactive: growth inhibition [1] -10.3% | growth inhibition [2] -2.01% | viability increase [3] 1.1% | viability [4] 97.4% | viability [5] 107% | inhibition [6] 2.8% | RAM network inhibition [7] 4.42%

CC(C)CCNC(=O)Cn1cc2c(n1)CCCCC2
inactive: growth inhibition [1] 3.78% | growth inhibition [2] 2.78% | viability increase [3] -1.8% | viability [4] 106% | viability [5] 100% | inhibition [6] 1.82% | RAM network inhibition [7] 1.38%

N#Cc1nc(COc2ccccc2)oc1N1CCCCC1
inactive: growth inhibition [1] -9.45% | growth inhibition [2] 10.3% | viability increase [3] 2.53% | viability [4] 87.5% | viability [5] 88.9% | inhibition [6] 0.495% | RAM network inhibition [7] -1.83%

CC1(C)CC(=O)C2=C(C1)Nc1ccccc1NC2c1nc2ccccc2[nH]1 (configuration not stated)
inactive: growth inhibition [1] -10.1% | growth inhibition [2] 1.04% | viability increase [3] -3.97% | viability [4] 100% | viability [5] 95.7% | inhibition [6] 1.65% | RAM network inhibition [7] 1.45%

O=C(Nc1cnc2ccccc2c1)c1cccnc1
inactive: growth inhibition [1] 4.78% | growth inhibition [2] 0.625% | viability increase [3] -7.98% | viability [4] 103% | viability [5] 103% | inhibition [6] 1.74% | RAM network inhibition [7] -0.15%

CCOC(=O)N1CCN(C(=O)Cn2ncc3ccccc32)CC1
inactive: growth inhibition [1] -14.3% | growth inhibition [2] -4.71% | viability increase [3] -1.62% | viability [4] 105% | viability [5] 89.4% | inhibition [6] 3.38% | RAM network inhibition [7] 2.51%

N#Cc1c(SCC(N)=O)nc2c(c1-c1ccc(O)cc1)CCCC2
inactive: growth inhibition [1] -15.2% | growth inhibition [2] -15.6% | viability increase [3] -1.33% | viability [4] 94.5% | viability [5] 93.6% | inhibition [6] 3.51% | RAM network inhibition [7] 4.51%

CCNCCNC(=O)c1c(O)c2cccc3c2n(c1=O)CCC3
inactive: growth inhibition [1] -22.8% | growth inhibition [2] -19% | viability increase [3] -3.02% | viability [4] 82.6% | viability [5] 93.7% | inhibition [6] 0.7% | RAM network inhibition [7] 0.57%

CN1CCN(CCCNC(=O)c2cn(C)c3ccc(S(=O)(=O)N(C)C)cc3c2=O)CC1
inactive: growth inhibition [1] -0.94% | growth inhibition [2] 2.12% | viability increase [3] -0.23% | viability [4] 103% | viability [5] 103% | inhibition [6] -0.355% | RAM network inhibition [7] 5.1%

CCc1cccc(NC(=O)CS(=O)Cc2nc(-c3ccc(C)cc3)oc2C)c1 (configuration not stated)
inactive: growth inhibition [1] 9.24% | growth inhibition [2] 24.4% | viability increase [3] -1.87% | viability [4] 96.1% | viability [5] 87.1% | inhibition [6] 1.46% | RAM network inhibition [7] 3.37%

COc1ccc(CCNC(=O)c2c(-c3ccccc3)noc2C)cc1OC
inactive: growth inhibition [1] 3.07% | growth inhibition [2] -2.27% | viability increase [3] 0.19% | viability [4] 102% | viability [5] 101% | inhibition [6] 2.2% | RAM network inhibition [7] 0.43%

CCC(C)Sc1nnc(Cc2cc(=O)[nH]c(=O)[nH]2)n1-c1ccc(OC)cc1 (configuration not stated)
inactive: growth inhibition [1] 5.64% | growth inhibition [2] -6.83% | viability increase [3] -0.09% | viability [4] 104% | viability [5] 102% | inhibition [6] 0.295% | RAM network inhibition [7] 2.22%

CCOC(=O)C1=C(C)NC(C)=C(C(=O)OCC)C1C(=O)O
inactive: growth inhibition [1] -3.05% | growth inhibition [2] -4.22% | viability increase [3] -3.51% | viability [4] 93.5% | viability [5] 90% | inhibition [6] 0.265% | RAM network inhibition [7] 1.53%

CCOc1ccc(C(C)NC(=O)CCC(=O)O)cc1 (configuration not stated)
inactive: growth inhibition [1] -4.12% | growth inhibition [2] -1.54% | viability increase [3] -1.24% | viability [4] 93.4% | viability [5] 89% | inhibition [6] 1.27% | RAM network inhibition [7] 0.68%

COc1ccc(-c2nc(CS(=O)CC(=O)NC3CCCc4ccccc43)c(C)o2)cc1OC (configuration not stated)
inactive: growth inhibition [1] -8.29% | growth inhibition [2] 3.54% | viability increase [3] -2.94% | viability [4] 84.5% | viability [5] 90.9% | inhibition [6] 1.64% | RAM network inhibition [7] 8.66%

Cc1c(NC(=O)C(C)N2C(=O)C3C4C=CC(C4)C3C2=O)c(=O)n(-c2ccccc2)n1C (configuration not stated)
inactive: growth inhibition [1] -8.7% | growth inhibition [2] -11.3% | viability increase [3] -0.72% | viability [4] 95.4% | viability [5] 93.2% | inhibition [6] 1.39% | RAM network inhibition [7] 2.56%

O=C(Cn1cc2c(n1)CCCC2)N1CCCC1
inactive: growth inhibition [1] -1.5% | growth inhibition [2] 1.53% | viability increase [3] 0.07% | viability [4] 95.5% | viability [5] 96.6% | inhibition [6] 1.14% | RAM network inhibition [7] 4.6%

COc1cccc(NC(=O)CSc2nnc(-c3ccc(C)cc3)o2)c1
inactive: growth inhibition [1] -10.3% | growth inhibition [2] -11.9% | viability increase [3] -0.97% | viability [4] 93.9% | viability [5] 93.8% | inhibition [6] 2.13% | RAM network inhibition [7] 4%

COc1cccc(C2NC(=O)NC(C)=C2C(=O)Nc2ccc(C)cc2)c1OC (configuration not stated)
inactive: growth inhibition [1] -1.23% | growth inhibition [2] -4.83% | viability increase [3] 0.13% | viability [4] 98.5% | viability [5] 99.7% | inhibition [6] 0.455% | RAM network inhibition [7] 6.12%
